The values that follow come from PMC9494671 (ACS Omega, 2022).

Series [1] concerns Epitheloid cervix carcinoma cell line (HeLa). The experiment in a line: MTT cytotoxicity assay, HeLa. Type of series: cell-based, human. As to conditions: Homo sapiens, 24 h, read-out: IC50 (μM) HeLa. Put shortly: (§1)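 Cells grown in RPMI-1640 with 10% FBS, penicillin 100 units/mL and streptomycin 100 μg/mL at 37 °C, 5% CO2. Seeded at 1.0 × 10^4 cells/well for 48 h, then exposed to a range of test compound concentrations for 24 h, with CA-4 as positive control. MTT (5 mg/mL solution) added for 4 h, formazan dissolved in DMSO, absorbance read at 570 nm. IC50 = 50% growth inhibition, mean ± SD.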

For another series, the system named is tubulin. Nature of the series: In vitro tubulin polymerization inhibition assay. It counts as biochemical. As to conditions: read-out: IC50 (μM) tubulin polymerization inhibition; 4 mg/mL tubulin, 37 °C, OD340, mean ± SD from three independent experiments.
For series [2] the following is noted: cited from earlier work.
For series [3], the system named is Human breast adenocarcinoma cell line (MCF-7). Nature of the series: MTT cytotoxicity assay, MCF-7. Type of series: cell-based. As to conditions: Homo sapiens, MCF7, 24 h, read-out: IC50 (μM) MCF-7. Put shortly: as §1
The subject of series [4] is Human hepatocellular carcinoma cell line (HepG2). The experiment in a line: MTT cytotoxicity assay, HepG2. It counts as cell-based. Particulars: Homo sapiens, HepG2, 24 h, read-out: IC50 (μM) HePG2. In short, it runs like this:
as §1
(Tetrazolium dyes change colour on reduction, which living cells bring about.)

Series [5] deals with Human colorectal carcinoma cell line (HCT-116). The experiment in a line: MTT cytotoxicity assay, HCT-116. Type of series: cell-based. Particulars: Homo sapiens, HCT-116, 24 h, read-out: IC50 (μM) HCT-116. Put shortly:
as §1

In series [6] the test system is HepG2, HCT-116, MCF-7, and HeLa cell lines. Nature of the series: MTT cytotoxicity assay, statements over the four tested cell lines. As to conditions: all tested cell lines. Type of series: cell-based, human. Put shortly:
as §1

Consider `COc1ccc(/C=C\c2cc(OC)c(OC)c(OC)c2)cc1O` [CA-4, combretastatin A-4, reference compound], for which the IC50 (in general, the concentration that gives 50% inhibition) stood at 5.57 ± 0.3 µM in series [1]; […] with tubulin; 4.17 ± 0.2 µM in series [3]; 4.5 ± 0.2 µM in series [4]; 5.23 ± 0.3 µM in series [5]. Also, the solubility in water result in series [2] is recorded as “weakly soluble in water”.

On to `COc1cc(-c2csc(NC(=O)CNC(C)C)n2)cc(OC)c1OC` [Compound 5c, 2-(Isopropylamino)-N-(4-(3,4,5-trimethoxyphenyl)thiazol-2-yl)acetamide], for which the half-inhibitory concentration (IC50) in series [1] is 16 ± 0.8 µM; with tubulin, 2.95 ± 0.18 µM; in series [3], 15.5 ± 0.8 µM; in series [4], 11.9 ± 0.6 µM; in series [5], 12.9 ± 0.6 µM. Besides, the “cytotoxic effect, class in words, tested cell lines” value in series [6] was “strong (11–20 (strong))”.
